The term MIC denotes the lowest concentration found to suppress growth. The term MIC90 denotes an inhibitory concentration at the 90% level, which refers to growth in some studies and to a panel of isolates in others.

Each structure is given as a SMILES string. Values after ≈ are worked out from the molar mass of the structure shown.

Assay [1] relates to Streptococcus pneumoniae. Kind of assay: Antibacterial activity against Streptococcus pneumoniae M55B overexpressing patA, patB and inactivated patB with single mutation by standardized agar doubling dilution method. The class given is functional. An outline of the steps:
(§1)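 MICs were determined by agar doubling dilution following BSAC guidelines, with no efflux inhibitor. Strains were grown in brain heart infusion broth for 24 h at 37°C in 5% CO2. Species identity was confirmed by Gram stain, optochin sensitivity and capsule test. Control strain R6 was tested alongside.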

Assay [2] deals with Streptococcus pneumoniae. Kind of assay: Antibacterial activity against wild type Streptococcus pneumoniae M4 NCTC 7465 type 1 by standardized agar doubling dilution method in presence of 50 uM sodium orthovanadate efflux pump inhibitor. The class given is functional.
In assay [3] the test system is Streptococcus pneumoniae. Nature of the assay: Antibacterial activity against Streptococcus pneumoniae M311 overexpressing patA, patB and inactivated patA with single mutation by standardized agar doubling dilution method in presence of 20 ug/ml reserpine efflux pump inhibitor. Format: functional. Summed up: (§2)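 MICs determined by BSAC standardized agar doubling dilution. Strains were grown in brain heart infusion broth for 24 h at 37°C in 5% CO2. Inhibitor arms had reserpine at 20 μg/ml or sodium orthovanadate at 50 μM in the agar. Mutants were made by transforming magellan2 insertion amplimers into clinical isolates and selecting on spectinomycin 100 mg/liter, with a no-DNA spontaneous-mutation control.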

The subject of assay [4] is Streptococcus pneumoniae. Kind of assay: Antibacterial activity against Streptococcus pneumoniae M46A overexpressing patA, patB and inactivated patA with single mutation by standardized agar doubling dilution method in presence of 50 uM sodium orthovanadate efflux pump inhibitor. Format: functional. Summed up:
(§3)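 MICs were determined by BSAC agar doubling dilution in the presence of sodium orthovanadate at 50 μM. Cultures were grown in BHI broth for 24 h at 37°C in 5% CO2, with R6 as control. Synergy was defined as an MIC reduction of ≥2 dilutions with the inhibitor present.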

Assay [5] concerns Streptococcus pneumoniae. Nature of the assay: Antibacterial activity against fluoroquinolone-resistant Streptococcus pneumoniae M79 FQ-R overexpressing patA, patB by standardized agar doubling dilution method in presence of 20 ug/ml reserpine efflux pump inhibitor. The class given is functional. An outline of the steps:
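Clinical S. pneumoniae isolates grown in BHI broth 24 h at 37°C in 5% CO2. MICs by agar doubling dilution per BSAC guidelines, alone or with efflux inhibitor reserpine (20 μg/ml) or sodium orthovanadate (50 μM). Synergy defined as ≥2-dilution MIC reduction in presence of inhibitor.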

In assay [6] the test system is Streptococcus pneumoniae. Kind of assay: Antibacterial activity against fluoroquinolone, dye-resistant Streptococcus pneumoniae M74 overexpressing patA, patB by standardized agar doubling dilution method in presence of 50 uM sodium orthovanadate efflux pump inhibitor. Format: functional. Summed up: (§4)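 MIC by agar doubling dilution following BSAC guidelines. Strains grown in brain heart infusion broth 24 h at 37°C in 5% CO2. Where an efflux pump inhibitor applies, MIC redetermined with reserpine at 20 μg/ml or sodium orthovanadate at 50 μM. Synergy taken as a fall in MIC of ≥2 dilutions with inhibitor present. Dye resistance defined relative to R6 (both dyes ≥2 dilutions higher).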

Assay [7] concerns Streptococcus pneumoniae. Nature of the assay: Antibacterial activity against fluoroquinolone-resistant Streptococcus pneumoniae M100 FQ-R overexpressing patA, patB by standardized agar doubling dilution method. Format: functional. Summed up:
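MIC by agar doubling dilution per BSAC guidelines; strains pregrown in brain heart infusion broth 24 h, 37°C, 5% CO2. MICs measured alone and with efflux pump inhibitors reserpine (20 μg/ml) or sodium orthovanadate (50 μM); synergy defined as ≥2-dilution MIC reduction in presence of inhibitor.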

In assay [8] the test system is Streptococcus pneumoniae. Nature of the assay: Antibacterial activity against fluoroquinolone, dye-susceptible Streptococcus pneumoniae by standardized agar doubling dilution method. Format: functional. Summed up: as §4
Assay [9] relates to Streptococcus pneumoniae. Kind of assay: Antibacterial activity against Streptococcus pneumoniae M87A overexpressing patA, patB and inactivated patA with single mutation by standardized agar doubling dilution method in presence of 20 ug/ml reserpine efflux pump inhibitor. The class given is functional. Summed up:
(§5)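 MICs were determined by BSAC agar doubling dilution in the presence of reserpine at 20 μg/ml. Strains were grown in BHI broth for 24 h at 37°C in 5% CO2, with R6 as control. Synergy was defined as an MIC drop of ≥2 dilutions with the inhibitor.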

Assay [10] has as its system Streptococcus pneumoniae. Nature of the assay: Antibacterial activity against fluoroquinolone, dye-resistant Streptococcus pneumoniae M86 overexpressing patA, patB by standardized agar doubling dilution method. Format: functional. An outline of the steps: as §4
For assay [11], the system named is Streptococcus pneumoniae. Nature of the assay: Antibacterial activity against fluoroquinolone, dye-resistant Streptococcus pneumoniae by standardized agar doubling dilution method in presence of 20 ug/ml reserpine efflux pump inhibitor. Format: functional. Summed up:
as §4

The test system of assay [12] is Streptococcus pneumoniae. Kind of assay: Antibacterial activity against dye-resistant Streptococcus pneumoniae M55 DR overexpressing patA, patB by standardized agar doubling dilution method. The class given is functional. An outline of the steps:
as §1

In assay [13] the test system is Streptococcus pneumoniae. Kind of assay: Antibacterial activity against Streptococcus pneumoniae M310 overexpressing patA, patB and inactivated patB with single mutation by standardized agar doubling dilution method. Format: functional. Summed up: as §2
Assay [14] concerns Streptococcus pneumoniae. Nature of the assay: Antibacterial activity against wild type Streptococcus pneumoniae R6 by standardized agar doubling dilution method. Format: functional. An outline of the steps:
as §4

For assay [15], the system named is Streptococcus pneumoniae. Nature of the assay: Antibacterial activity against fluoroquinolone, dye-susceptible Streptococcus pneumoniae M295 S overexpressing patA, patB by standardized agar doubling dilution method in presence of 20 ug/ml reserpine efflux pump inhibitor. The class given is functional. Summed up:
as §4

Assay [16] relates to Streptococcus pneumoniae. Kind of assay: Antibacterial activity against Streptococcus pneumoniae M86A overexpressing patA, patB and inactivated patA with single mutation by standardized agar doubling dilution method in presence of 50 uM sodium orthovanadate efflux pump inhibitor. Format: functional. An outline of the steps: as §3
The subject of assay [17] is Streptococcus pneumoniae. Nature of the assay: Antibacterial activity against Streptococcus pneumoniae M86A overexpressing patA, patB and inactivated patA with single mutation by standardized agar doubling dilution method in presence of 20 ug/ml reserpine efflux pump inhibitor. Format: functional. An outline of the steps: as §5
Assay [18] relates to Streptococcus pneumoniae. Nature of the assay: Antibacterial activity against dye-resistant Streptococcus pneumoniae M55 DR overexpressing patA, patB by standardized agar doubling dilution method in presence of 50 uM sodium orthovanadate efflux pump inhibitor. The class given is functional. Summed up:
as §4

Assay [19] relates to Streptococcus pneumoniae. Kind of assay: Antibacterial activity against wild type Streptococcus pneumoniae R6 by standardized agar doubling dilution method in presence of 20 ug/ml reserpine efflux pump inhibitor. The class given is functional. An outline of the steps:
as §4

Assay [20] has as its system Streptococcus pneumoniae. Kind of assay: Antibacterial activity against Streptococcus pneumoniae M86B overexpressing patA, patB and inactivated patB with single mutation by standardized agar doubling dilution method in presence of 20 ug/ml reserpine efflux pump inhibitor. Format: functional. Summed up: as §5
The test system of assay [21] is Streptococcus pneumoniae. Kind of assay: Antibacterial activity against dye-resistant Streptococcus pneumoniae M46 DR overexpressing patA, patB by standardized agar doubling dilution method in presence of 50 uM sodium orthovanadate efflux pump inhibitor. The class given is functional. An outline of the steps:
as §3

Assay [22] has as its system Streptococcus pneumoniae. Kind of assay: Antibacterial activity against Streptococcus pneumoniae M86B overexpressing patA, patB and inactivated patB with single mutation by standardized agar doubling dilution method in presence of 50 uM sodium orthovanadate efflux pump inhibitor. Format: functional. An outline of the steps:
as §3

The subject of assay [23] is Streptococcus pneumoniae. Kind of assay: Antibacterial activity against fluoroquinolone, dye-resistant Streptococcus pneumoniae M86 overexpressing patA, patB by standardized agar doubling dilution method in presence of 20 ug/ml reserpine efflux pump inhibitor. The class given is functional. Summed up: as §4
The subject of assay [24] is Streptococcus pneumoniae. Nature of the assay: Antibacterial activity against wild-type Streptococcus pneumoniae R6 by standardized agar doubling dilution method in presence of 20 ug/ml reserpine efflux pump inhibitor.
Assay [25] concerns Streptococcus pneumoniae. Kind of assay: Antibacterial activity against fluoroquinolone, dye-resistant Streptococcus pneumoniae M86 overexpressing patA, patB by standardized agar doubling dilution method in presence of 50 uM sodium orthovanadate efflux pump inhibitor. Format: functional. Summed up:
as §4

Assay [26] relates to Streptococcus pneumoniae. Nature of the assay: Antibacterial activity against wild type Streptococcus pneumoniae M4 NCTC 7465 type 1 by standardized agar doubling dilution method in presence of 20 ug/ml reserpine efflux pump inhibitor. Format: functional. Summed up: as §4
Assay [27] relates to Streptococcus pneumoniae. Nature of the assay: Antibacterial activity against wild type Streptococcus pneumoniae M3 NCTC 7466 type 2 by standardized agar doubling dilution method in presence of 20 ug/ml reserpine efflux pump inhibitor. The class given is functional. Summed up:
as §4

With `O=C(O)c1cn(C2CC2)c2cc(N3CCNCC3)c(F)cc2c1=O` [CIPROFLOXACIN], the MIC in assay [1] is 2 µg/mL (≈ 6.04 µM); in assay [2], 1 µg/mL; in assay [3] it was 4 µg/mL; in assay [4], 0.12 µg/mL; in assay [5] it was 32 µg/mL; in assay [6], 64 µg/mL. In addition, the MIC in [7] is 8 µg/mL (≈ 24.1 µM); in assay [8] it was 0.25 µg/mL (≈ 0.754 µM); in assay [9] it was 8 µg/mL; in assay [10], 2 µg/mL (≈ 6.04 µM); in assay [12], 0.25 µg/mL (≈ 0.754 µM); in [13] it was 4 µg/mL (≈ 12.1 µM). In addition, the MIC90 in [8] stood at 0.25 µg/mL (≈ 0.754 µM); in [11] it was 4 µg/mL.
On to `CC[n+]1c(-c2ccccc2)c2cc(N)ccc2c2ccc(N)cc21.[Br-]` [HOMIDIUM BROMIDE], for which the minimal inhibitory concentration (MIC) in assay [14] was 1 µg/mL; in assay [15], 0.25 µg/mL; in assay [16], 0.5 µg/mL; in assay [1] it was 0.5 µg/mL; in [17], 0.5 µg/mL; in [18], 1 µg/mL. Further, the minimum inhibitory concentration (MIC) in assay [19] was 0.3 µg/mL; in [20] it was 0.5 µg/mL; in [21] it was 1 µg/mL; in [2] it was 0.3 µg/mL; in assay [3] it was 0.5 µg/mL; in assay [4], 0.5 µg/mL. The minimum inhibitory concentration (MIC) was determined as 0.5 µg/mL in [5]; 1 µg/mL in [6]; 0.5 µg/mL in assay [22]; 4 µg/mL in assay [7]; 0.5 µg/mL in assay [23]; 0.5 µg/mL in [9]. Besides, the MIC in [10] came to 4 µg/mL; in assay [24], 0.25 µg/mL; in assay [12] it was 16 µg/mL; in [25], 0.5 µg/mL; in [13] it was 16 µg/mL; in assay [26], 0.3 µg/mL. Further, the MIC in assay [27] was 0.5 µg/mL. In addition, the MIC90 in [8] was found to be 2 µg/mL; in [11], 0.5 µg/mL.

(Values after ChEMBL document CHEMBL1687824, “Overexpression of patA and patB, which encode ABC transporters, is associated with fluoroquinolone resistance in clinical isolates of Streptococcus pneumoniae” (2011).)
